# Experimental data reported in ChEMBL document CHEMBL2010769, “Synthesis and antiviral activity of 6-deoxycyclopropavir, a new prodrug of cyclopropavir” (Bioorg Med Chem, 2012).
# Key:
# Human betaherpesvirus 5 [1] = assay: Antiviral activity against HCMV Toledo infected in human thymus/liver tissue xenografted in SCID mouse assessed as mean log10 genome equivalents/animal at 20 mg/kg, po qd for 28 days measured on day 35 by RT-PCR analysis (reference value: 3.28 +/- 1.422); type: functional, strain Toledo
# Human betaherpesvirus 5 [2] = assay: Antiviral activity against HCMV Toledo infected in human thymus/liver tissue xenografted in SCID mouse assessed as decrease in viral infection at 20 mg/kg, po qd for 14 days by RT-PCR analysis (reference value: 92%); type: functional, strain Toledo; design: scale not given: the % may be the effect or the level left
# Human betaherpesvirus 5 [3] = assay: Antiviral activity against HCMV Toledo infected in human thymus/liver tissue xenografted in SCID mouse assessed as mean log10 genome equivalents/animal at 20 mg/kg, po qd for 21 days by RT-PCR analysis (reference value: 3.82 +/- 1.24); type: functional, strain Toledo
# Human betaherpesvirus 5 [4] = assay: Antiviral activity against HCMV Toledo infected in human thymus/liver tissue xenografted in SCID mouse assessed as decrease in viral infection at 20 mg/kg, po qd for 21 days by RT-PCR analysis (reference value: 92%); type: functional, strain Toledo; design: scale not given: the % may be the effect or the level left
# Human betaherpesvirus 5 [5] = assay: Antiviral activity against HCMV Toledo infected in human thymus/liver tissue xenografted in SCID mouse assessed as decrease in viral infection at 20 mg/kg, po qd for 28 days measured on day 35 by RT-PCR analysis (reference value: 67%); type: functional, strain Toledo; design: scale not given: the % may be the effect or the level left
# Human betaherpesvirus 5 [6] = assay: Antiviral activity against HCMV Toledo infected in human thymus/liver tissue xenografted in SCID mouse assessed as mean log10 genome equivalents/animal at 20 mg/kg, po qd for 14 days by RT-PCR analysis (reference value: 3.50 +/- 0.878); type: functional, strain Toledo
# Human betaherpesvirus 5 [7] = assay: Antiviral activity against HCMV Toledo infected in human thymus/liver tissue xenografted in SCID mouse assessed as mean log10 genome equivalents/animal at 20 mg/kg, po qd for 28 days by RT-PCR analysis (reference value: 3.73 +/- 0.784); type: functional, strain Toledo
# Human betaherpesvirus 5 [8] = assay: Antiviral activity against HCMV Toledo infected in human thymus/liver tissue xenografted in SCID mouse assessed as decrease in viral infection at 20 mg/kg, po qd for 28 days by RT-PCR analysis (reference value: 92%); type: functional, strain Toledo; design: scale not given: the % may be the effect or the level left
# Murid betaherpesvirus 1 [9] = assay: Antiviral activity against MCMV infected in SCID mouse assessed as log10 reduction in viral titer in spleen at 10 mg/kg, po relative to control; type: functional
# Murid betaherpesvirus 1 [10] = assay: Antiviral activity against MCMV infected in SCID mouse assessed as log10 reduction in viral titer in lung at 10 mg/kg, po relative to control; type: functional
# Murid betaherpesvirus 1 [11] = assay: Antiviral activity against MCMV infected in SCID mouse assessed as log10 reduction in viral titer in liver at 10 mg/kg, po relative to control; type: functional
# Murid betaherpesvirus 1 [12] = assay: Antiviral activity against MCMV infected in SCID mouse assessed as log10 reduction in viral titer in kidney at 10 mg/kg, po relative to control; type: functional
# Murid betaherpesvirus 1 [13] = assay: Antiviral activity against MCMV infected in BALB/c mouse assessed as decrease in virus-induced mortality at 50 mg/kg, po qd for 5 days administered 24 hrs after viral infection (reference value: 67%); type: functional; design: scale not given: the % may be the effect or the level left
# Outline: (§1)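 Female BALB/c mice (3 weeks, 15/group) were inoculated ip with MCMV Smith at about LD90. Oral dosing of 0.2 mL in 0.4% CMC ran once daily for 5 days, starting 24 or 48 h post-inoculation. Mice were observed daily for 21 days. Mortality was compared with CMC placebo by Fisher's exact test.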
# Murid betaherpesvirus 1 [14] = assay: Antiviral activity against MCMV infected in BALB/c mouse assessed as decrease in virus-induced mortality at 5.6 mg/kg, po qd for 5 days administered 24 hrs after viral infection (reference value: 67%); type: functional; design: scale not given: the % may be the effect or the level left; outline: as §1
# Murid betaherpesvirus 1 [15] = assay: Antiviral activity against MCMV infected in BALB/c mouse assessed as decrease in virus-induced mean day of death at 50 mg/kg, po qd for 5 days administered 48 hrs after viral infection (reference value: 5.1 +/- 0.9 days); type: functional
# Murid betaherpesvirus 1 [16] = assay: Antiviral activity against MCMV infected in BALB/c mouse assessed as decrease in virus-induced mortality at 16.7 mg/kg, po qd for 5 days administered 24 hrs after viral infection (reference value: 67%); type: functional; design: scale not given: the % may be the effect or the level left; outline: as §1
# Murid betaherpesvirus 1 [17] = assay: Antiviral activity against MCMV infected in BALB/c mouse assessed as decrease in virus-induced mean day of death at 5.6 mg/kg, po qd for 5 days administered 24 hrs after viral infection (reference value: 4.9 +/- 0.7 days); type: functional
# Murid betaherpesvirus 1 [18] = assay: Antiviral activity against MCMV infected in BALB/c mouse assessed as decrease in virus-induced mortality at 5.6 mg/kg, po qd for 5 days administered 48 hrs after viral infection (reference value: 100%); type: functional; design: scale not given: the % may be the effect or the level left; outline: as §1
# Murid betaherpesvirus 1 [19] = assay: Antiviral activity against MCMV infected in BALB/c mouse assessed as decrease in virus-induced mean day of death at 5.6 mg/kg, po qd for 5 days administered 48 hrs after viral infection (reference value: 5.1 +/- 0.9 days); type: functional
# Murid betaherpesvirus 1 [20] = assay: Antiviral activity against MCMV infected in BALB/c mouse assessed as decrease in virus-induced mortality at 16.7 mg/kg, po qd for 5 days administered 48 hrs after viral infection (reference value: 100%); type: functional; design: scale not given: the % may be the effect or the level left; outline: as §1
# Murid betaherpesvirus 1 [21] = assay: Antiviral activity against MCMV infected in BALB/c mouse assessed as decrease in virus-induced mean day of death at 16.7 mg/kg, po qd for 5 days administered 48 hrs after viral infection (reference value: 5.1 +/- 0.9 days); type: functional
# Murid betaherpesvirus 1 [22] = assay: Antiviral activity against MCMV infected in BALB/c mouse assessed as decrease in virus-induced mortality at 50 mg/kg, po qd for 5 days administered 48 hrs after viral infection (reference value: 100%); type: functional; design: scale not given: the % may be the effect or the level left; outline: as §1
# Murid betaherpesvirus 1 [23] = assay: Antiviral activity against MCMV infected in BALB/c mouse assessed as decrease in virus-induced mean day of death at 50 mg/kg, po qd for 5 days administered 24 hrs after viral infection (reference value: 4.9 +/- 0.7 days); type: functional
# Murid betaherpesvirus 1 [24] = assay: Antiviral activity against MCMV infected in BALB/c mouse assessed as decrease in virus-induced mean day of death at 16.7 mg/kg, po qd for 5 days administered 24 hrs after viral infection (reference value: 4.9 +/- 0.7 days); type: functional
smiles,measurement,setting,value
Nc1ccn(C[C@@H](CO)OCP(=O)(O)O)c(=O)n1.O.O [CIDOFOVIR],Activity,Human betaherpesvirus 5 [1],1.59
same,Activity,Human betaherpesvirus 5 [2],82%
same,Activity,Human betaherpesvirus 5 [3],2.83
same,Activity,Human betaherpesvirus 5 [4],100%
same,Activity,Human betaherpesvirus 5 [5],0%
same,Activity,Human betaherpesvirus 5 [6],2.47
same,Activity,Human betaherpesvirus 5 [7],2.08
same,Activity,Human betaherpesvirus 5 [8],50%
Nc1nc2c(ncn2/C=C2/CC2(CO)CO)c(=O)[nH]1 [FILOCICLOVIR],FC,Murid betaherpesvirus 1 [9],2
same,FC,Murid betaherpesvirus 1 [10],2
same,FC,Murid betaherpesvirus 1 [11],2
same,FC,Murid betaherpesvirus 1 [12],2
Nc1nc2c(ncn2COC(CO)CO)c(=O)[nH]1 [GANCICLOVIR],Activity,Murid betaherpesvirus 1 [13],7%
same,Activity,Murid betaherpesvirus 1 [14],87%
same,Activity,Murid betaherpesvirus 1 [15],5.7 days
same,Activity,Murid betaherpesvirus 1 [16],20%
same,Activity,Murid betaherpesvirus 1 [17],6.8 days
same,Activity,Murid betaherpesvirus 1 [18],93%
same,Activity,Murid betaherpesvirus 1 [19],6.4 days
same,Activity,Murid betaherpesvirus 1 [20],53%
same,Activity,Murid betaherpesvirus 1 [21],7.3 days
same,Activity,Murid betaherpesvirus 1 [22],20%
same,Activity,Murid betaherpesvirus 1 [23],6 days
same,Activity,Murid betaherpesvirus 1 [24],6.3 days
